# Active and inactive are the calls of the source. Unless noted, how the calls were made is not given here.
# What was measured:
# [1] = molecular target: Pantothenate synthetase (Mycobacterium tuberculosis (strain ATCC 25618 / H37Rv)) (UniProt P9WIL5); assay: Coupled enzyme confirmation of inhibitors against recombinant Mtb PanC (AID 375); conditions: coupled enzyme assay; at 10 µM, stronger effect = higher value;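 further: 0% = full reaction with vehicle and 100% = no enzyme background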
# [2] = Her2 expression decrease, cell viability multiplex – SKBR3 breast tumor cells, AlphaScreen, ATP viability, primary screen (AID 461;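 active means Her2 level under about 52% in both replicate screens, with viability over 70% of control, limit read from the data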;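 on Her2 level: lower value means less Her2 protein in the cells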;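 on viability: percent of carrier control wells set as 100% viability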); conditions: SKBR3 Her2 protein level, 18-24 h, measured here: SKBR3 viability, ATP luminescence, at 10 µM
# [3] = molecular target: Receptor tyrosine-protein kinase erbB-2 (Homo sapiens) (UniProt P04626); assay: as above; conditions: 18-24 h, at 10 µM, stronger effect = lower value
# [4] = reduced viability of SK-BR-3 breast cancer cells – cell-based, 24 h, human, pilot screen (AID 572;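 active means viability at or below 10% of carrier control in both of two separate runs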;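 further: compound exposure lasted between 18 and 24 h rather than exactly 24 h; 100% = carrier-treated control wells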); conditions: SK-BR-3 viability, CellTiter-Glo luminescence, at 10 µM, stronger effect = lower value
# [5] = HUVEC growth inhibition – cell-based, human, primary screen (AID 575;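 active means viability at or below 30% in both replicate assays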;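 further: 100% = median of untreated cell wells with 0.1% DMSO on each plate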); conditions: HUVEC proliferation, CellTiter-Glo luminescence, 72 h; at 10 µM; stronger effect = lower value
# How it was run: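 material = primary HUVEC, no more than 12 passages | input = 1250 cells per well | controls = vehicle and MePR control wells | measured by = CTG luminescence | times = 72 h compound incubation | format = collagen-coated 384-well format | read-out = % viability vs DMSO wells | doses = single 10 µM dose, 0.1% DMSO, from 5x medium stock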
# [6] = H69AR cell proliferation blockers – human, duplicate replicates, primary screen (AID 580;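 active means viability at or under a set limit in both replicates, limit being median viability minus 3 SD, cut at about 48% in these data, passing the limit was not always enough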;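 further: 100% = mean luminescence of untreated wells and 0% = no signal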); conditions: H69AR lung tumor cells viability, ATP luminescence, 72 h; at 10 µM; stronger effect = lower value
# [7] = MRP1 drug-resistance reversers in H69AR cells – cell-based, doxorubicin co-treatment, pilot screen (AID 601;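 active means viability loss from added drug above about 55%, and viability with drug at most 40%, in both replicates, limit read from the data, passing the limit was not always enough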); conditions: CellTiter-Glo, 72 h, at 10 µM; for differential viability (reversal): stronger effect = higher value
# [8] = yeast transport mutant growth inhibition pilot in 384-well plates, post-Golgi transport modulator project (AID 636; in the data active means inhibition above about 31%); conditions: absorbance 615 nm, about 18 h, stronger effect = higher value
# [9] = growth suppression of yeast trafficking mutant, preliminary HTS, modulators of trafficking downstream of Golgi apparatus project, 1536-format plate, OD 615 nm (AID 637; in the data active means inhibition above about 30%); conditions: yeast transport mutant growth, absorbance 615 nm, 18 h; stronger effect = higher value
# [10] = H69AR cells + 2 uM doxorubicin, measured here: viability with 2 uM doxorubicin, stronger effect = lower value
# [11] = H69AR cells, compound alone cytotoxicity
# Chain of Pantothenate synthetase (Mycobacterium tuberculosis (strain ATCC 25618 / H37Rv)) (P9WIL5 whole entry, looked up): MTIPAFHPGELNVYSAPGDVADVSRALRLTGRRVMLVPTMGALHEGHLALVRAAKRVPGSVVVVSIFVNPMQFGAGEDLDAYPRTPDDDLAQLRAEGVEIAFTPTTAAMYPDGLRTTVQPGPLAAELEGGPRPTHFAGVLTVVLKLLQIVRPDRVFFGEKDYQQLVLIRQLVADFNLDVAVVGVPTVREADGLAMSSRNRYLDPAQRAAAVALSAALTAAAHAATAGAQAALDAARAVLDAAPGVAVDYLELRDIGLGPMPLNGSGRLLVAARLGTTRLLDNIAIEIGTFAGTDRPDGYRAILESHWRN
# Chain of Receptor tyrosine-protein kinase erbB-2 (Homo sapiens) (P04626 whole entry, looked up): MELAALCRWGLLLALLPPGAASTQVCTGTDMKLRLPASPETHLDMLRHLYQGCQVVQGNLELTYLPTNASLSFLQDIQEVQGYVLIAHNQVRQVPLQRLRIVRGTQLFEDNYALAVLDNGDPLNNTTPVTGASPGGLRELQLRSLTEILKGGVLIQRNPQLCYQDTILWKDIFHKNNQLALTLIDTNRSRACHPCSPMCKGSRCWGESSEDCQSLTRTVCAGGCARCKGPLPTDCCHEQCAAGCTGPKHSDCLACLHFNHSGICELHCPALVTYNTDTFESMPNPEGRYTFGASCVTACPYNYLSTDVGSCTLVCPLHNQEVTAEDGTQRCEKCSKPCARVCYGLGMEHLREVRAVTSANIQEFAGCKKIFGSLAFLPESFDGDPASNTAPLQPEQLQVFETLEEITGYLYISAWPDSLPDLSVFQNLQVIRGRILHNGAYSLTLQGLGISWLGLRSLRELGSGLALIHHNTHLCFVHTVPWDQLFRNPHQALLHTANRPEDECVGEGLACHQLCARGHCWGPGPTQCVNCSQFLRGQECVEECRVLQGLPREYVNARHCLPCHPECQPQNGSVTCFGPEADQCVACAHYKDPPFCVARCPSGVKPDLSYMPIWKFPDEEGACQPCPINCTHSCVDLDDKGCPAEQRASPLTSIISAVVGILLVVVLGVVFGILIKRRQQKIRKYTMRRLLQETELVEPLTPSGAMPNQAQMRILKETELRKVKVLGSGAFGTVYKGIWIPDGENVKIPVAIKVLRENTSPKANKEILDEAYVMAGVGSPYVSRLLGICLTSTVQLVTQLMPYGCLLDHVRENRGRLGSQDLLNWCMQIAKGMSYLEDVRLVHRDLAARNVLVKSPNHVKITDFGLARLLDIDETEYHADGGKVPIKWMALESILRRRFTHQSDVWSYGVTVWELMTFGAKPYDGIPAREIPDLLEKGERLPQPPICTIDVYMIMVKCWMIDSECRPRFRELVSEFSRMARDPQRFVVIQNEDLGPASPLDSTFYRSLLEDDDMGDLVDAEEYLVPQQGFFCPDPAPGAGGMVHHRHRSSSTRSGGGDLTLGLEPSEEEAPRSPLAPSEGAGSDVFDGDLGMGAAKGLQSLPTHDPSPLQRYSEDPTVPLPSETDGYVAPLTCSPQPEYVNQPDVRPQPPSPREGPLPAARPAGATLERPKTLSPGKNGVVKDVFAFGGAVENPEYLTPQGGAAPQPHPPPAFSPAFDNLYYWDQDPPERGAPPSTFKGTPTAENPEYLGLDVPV
SMILES,inhibition [1],viability [2],Her2 level [3],viability [4],viability [5],viability [6],differential viability (reversal) ([7]; H69AR cells + 2 uM doxorubicin),"viability [7, 10]","viability [7, 11]",inhibition [8],inhibition [9]
NCCc1ccc(O)cc1,0% (inactive),112%,112% (inactive),112% (inactive),103% (inactive),96.2% (inactive),4.17% (inactive),92.1%,96.2%,-5% (inactive),-21.1% (inactive)
CCN1CCN(Cc2cc(Br)cc(OC)c2O)CC1,7% (inactive),93.5%,114% (inactive),93.5% (inactive),110% (inactive),94.2% (inactive),-2.88% (inactive),97.1%,94.2%,-3.2% (inactive),-6.19% (inactive)
CC12CCCCC1=[N+]([O-])CN2O (centres undefined),5% (inactive),102%,112% (inactive),102% (inactive),109% (inactive),105% (inactive),15.9% (inactive),89.4%,105%,-1.33% (inactive),8.71% (inactive)
O=c1[nH]c(=O)n(CCc2ccc(F)cc2)c(O)c1C=NCCCn1ccnc1,0% (inactive),114%,84% (inactive),114% (inactive),99.5% (inactive),102% (inactive),15.3% (inactive),86.8%,102%,-4.8% (inactive),3.28% (inactive)
COC(=O)c1ccccc1-n1c(C)nc2ccccc2c1=O,4% (inactive),90%,105% (inactive),90% (inactive),111% (inactive),98.5% (inactive),3.37% (inactive),95.2%,98.5%,-2.5% (inactive),-5.97% (inactive)
CSc1ccc(C(=O)C(C)(C)N2CCOCC2)cc1,0% (inactive),106%,107% (inactive),106% (inactive),112% (inactive),105% (inactive),18.2% (inactive),87.2%,105%,-2.76% (inactive),6.56% (inactive)
Cn1c(C(=O)N2CCC3(CC2)OCCO3)cc2c(=O)n(C)c3ccccc3c21,0% (inactive),108%,82.5% (inactive),108% (inactive),80.2% (inactive),80.6% (inactive),-5.79% (inactive),86.4%,80.6%,-3.82% (inactive),-5.45% (inactive)
CCOc1ccc(-n2c(O)c(C=NCCN3CCNCC3)c(=O)[nH]c2=O)cc1,3% (inactive),102%,77.5% (inactive),102% (inactive),100% (inactive),89% (inactive),-4.71% (inactive),93.8%,89%,-1.58% (inactive),-3.71% (inactive)
O=C(c1ccc2nc3ccc(Cl)cc3c(=O)n2c1)N1CCC2(CC1)OCCO2,12% (inactive),97.5%,91.5% (inactive),97.5% (inactive),98% (inactive),96.7% (inactive),1.37% (inactive),95.4%,96.7%,-3.87% (inactive),1.94% (inactive)
COc1ccc(CC2C(=O)NC(=O)NC2=O)c(OC)c1,2% (inactive),96.5%,113% (inactive),96.5% (inactive),114% (inactive),106% (inactive),4.86% (inactive),101%,106%,2.8% (inactive),-1.75% (inactive)
OCCOCC#CCN1CCOCC1,0% (inactive),102%,114% (inactive),102% (inactive),101% (inactive),93.8% (inactive),3.84% (inactive),89.9%,93.8%,-1.45% (inactive),1.31% (inactive)
O=C(Cc1ccccc1)OC(COCc1ccccc1)CN1CCOCC1 (centres undefined),3% (inactive),83%,99% (inactive),83% (inactive),88.3% (inactive),94.2% (inactive),4.79% (inactive),89.4%,94.2%,-7.47% (inactive),-0.98% (inactive)
CC1CCN2c3nc4ccccn4c(=O)c3CC3(C(=O)N(C)C(=O)N(C)C3=O)C2C1 (centres undefined),0% (inactive),101%,72.5% (inactive),101% (inactive),93% (inactive),93.5% (inactive),-8.53% (inactive),102%,93.5%,-1.32% (inactive),1.64% (inactive)
CN(C)c1cc(N)c2c(n1)CCC2 (tested in a mixture with another compound),0% (inactive),113%,134% (inactive),113% (inactive),102% (inactive),86.1% (inactive),-1.48% (inactive),87.6%,86.1%,-4.49% (inactive),-5.17% (inactive)
